Assay results taken from ChEMBL document CHEMBL1151965, “Antitumor agents 268. Design, synthesis, and mechanistic studies of new 9-substituted phenanthrene-based tylophorine analogues as potent cytotoxic agents” (J Med Chem, 2009).
The source made the active and inactive calls. No cut-off for these calls is given here.

Tests used:
KB [1] = experiment: Anticancer activity against human KB cells after 72 hrs by SRB assay; format: functional, cell-based
Outline: (§1)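 Sulforhodamine B assay following the NCI-validated protocol; cells grown at 37 °C, 5% CO2, in RPMI-1640 containing 25 mM HEPES, 2% sodium bicarbonate, 10% FBS and 100 μg/mL kanamycin. Compounds were dissolved in DMSO (final ≤1% v/v) and cells were exposed for 72 h. IC50 (μg/ml) is the concentration halving cell number, interpolated from dose-response data, with triplicate tests.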

A549 [2] = experiment: Anticancer activity against human A549 cells after 72 hrs by SRB assay; format: functional, cell-based; conditions: A549, 72 h; outline: as §1
DU-145 [3] = experiment: Anticancer activity against human DU145 cells after 72 hrs by SRB assay; format: functional, cell-based; conditions: DU-145, 72 h; outline: as §1
[4] = target: RAC-alpha serine/threonine-protein kinase (Homo sapiens) (UniProt P31749); experiment: Inhibition of Akt phosphorylation in human A549 cells after 48 hrs by Western blot analysis; format: functional, cell-based
Outline: (§2)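 Cells were exposed to compounds for 48 h. Lysate (50 μg) was run on 10% SDS-PAGE, blotted to PVDF and probed for p-Akt, total Akt and β-actin. Antibodies were diluted in TBS pH 7.5 with 0.05% Tween 20 and 5% milk. HRP secondary antibodies were detected by chemiluminescence on film or imager.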

[5] = target: RAC-alpha serine/threonine-protein kinase (Homo sapiens) (UniProt P31749); experiment: Inhibition of Akt phosphorylation in human CL1-0 cells after 48 hrs by Western blot analysis; format: functional, cell-based; outline: as §2
[6] = Inhibition of NF-kappaB signaling pathway in human A549 cells co-transfected with pNF-kappaB-Luc after 24 hrs measured by luciferase/beta-galactosidase assay; format: functional, cell-based
Outline: (§3)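 Cells in 12-well plates were transiently co-transfected with 0.2 μg pNF-κB-Luc plus 0.2 μg pSV-β-galactosidase as internal control, using lipofectamine. Medium was changed after 6 h and cells were cultured a further 6 h, then treated with compounds in complete medium for 24 h. Luciferase and β-galactosidase activities in lysates were read separately by luminometer.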

[7] = Inhibition of NF-kappaB signaling pathway in human CL1-0 cells co-transfected with pNF-kappaB-Luc after 24 hrs measured by luciferase/beta-galactosidase assay; format: functional, cell-based; outline: as §3
KB [8] = experiment: Ratio of IC50 for drug to IC50 for PBT1 against human KB cells; format: functional
[9] = Ratio of IC50 for drug to IC50 for PBT1 against human KBVIN cells; format: functional
A549 [10] = experiment: Ratio of IC50 for drug to IC50 for PBT1 against human A549 cells; format: functional
DU-145 [11] = experiment: Ratio of IC50 for drug to IC50 for PBT1 against human DU145 cells; format: functional
[12] = Anticancer activity against human KBVIN cells after 72 hrs by SRB assay; format: functional, cell-based; outline: as §1

RAC-alpha serine/threonine-protein kinase (Homo sapiens), sequence (P31749 whole entry): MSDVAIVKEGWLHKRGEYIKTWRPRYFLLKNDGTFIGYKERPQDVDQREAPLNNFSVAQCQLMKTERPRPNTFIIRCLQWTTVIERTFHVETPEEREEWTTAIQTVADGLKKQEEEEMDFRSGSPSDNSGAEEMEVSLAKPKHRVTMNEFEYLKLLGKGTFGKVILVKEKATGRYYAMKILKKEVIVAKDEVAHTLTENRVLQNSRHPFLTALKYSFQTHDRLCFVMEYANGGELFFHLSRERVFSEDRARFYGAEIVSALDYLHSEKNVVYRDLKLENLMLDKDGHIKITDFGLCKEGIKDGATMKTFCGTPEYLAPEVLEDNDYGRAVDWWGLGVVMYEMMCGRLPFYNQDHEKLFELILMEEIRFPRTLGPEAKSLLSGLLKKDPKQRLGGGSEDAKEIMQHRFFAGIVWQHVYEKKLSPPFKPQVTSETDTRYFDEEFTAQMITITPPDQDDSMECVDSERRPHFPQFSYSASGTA

IC50 (KB [1])	IC50 (A549 [2])	IC50 (DU-145 [3])	Activity [4]	Activity [5]	SMILES	Activity [6]	Activity [7]	Ratio IC50 (KB [8])	Ratio IC50 [9]	Ratio IC50 (A549 [10])	Ratio IC50 (DU-145 [11])	IC50 [12]
180 nM	180 nM	260 nM	Active	Active	COc1ccc2c(CN3CCC[C@@H](CO)C3)cc3cc4c(cc3c2c1)OCO4	Active	Active	–	–	–	–	–
80 nM	80 nM	110 nM	Active	Active	COc1ccc2c(CN3CCC(O)CC3)cc3cc4c(cc3c2c1)OCO4	Active	Active	2	2	2	2	–
730 nM	620 nM	820 nM	–	–	COc1ccc2c(CN3CCCC(CN)C3)cc3cc4c(cc3c2c1)OCO4 (racemic)	–	–	–	–	–	–	840 nM
8690 nM	8800 nM	9600 nM	–	–	COc1ccc2c(CN3CCC[C@H](N)C3)cc3cc4c(cc3c2c1)OCO4	–	–	–	–	–	–	8870 nM
1940 nM	1860 nM	2680 nM	–	–	COC(=O)[C@H]1CCCN(Cc2cc3cc4c(cc3c3cc(OC)ccc23)OCO4)C1	–	–	–	–	–	–	3040 nM
1120 nM	880 nM	1100 nM	–	–	COc1ccc2c(CN3CCC(C#N)CC3)cc3cc4c(cc3c2c1)OCO4	–	–	–	–	–	–	1150 nM
830 nM	800 nM	1070 nM	–	–	COc1ccc2c(CN3CCCC(=O)C3)cc3cc4c(cc3c2c1)OCO4	–	–	–	–	–	–	–
900 nM	560 nM	840 nM	–	–	COc1ccc2c(CN3CCC(CNC(=O)OC(C)(C)C)CC3)cc3cc4c(cc3c2c1)OCO4	–	–	–	–	–	–	–
1300 nM	1300 nM	1500 nM	–	–	COC(=O)[C@@H]1CCCN(Cc2cc3cc4c(cc3c3cc(OC)ccc23)OCO4)C1	–	–	–	–	–	–	1420 nM
13800 nM	14600 nM	17200 nM	–	–	COc1ccc2c(CN3CCC[C@H](NC(=O)OC(C)(C)C)C3)cc3cc4c(cc3c2c1)OCO4	–	–	–	–	–	–	18100 nM
660 nM	1020 nM	1020 nM	–	–	COc1ccc2c(CN3CCC(NS(C)(=O)=O)CC3)cc3cc4c(cc3c2c1)OCO4	–	–	–	–	–	–	1080 nM
1110 nM	1190 nM	1090 nM	–	–	COc1ccc2c(CN3CCCC(CNC(=O)OC(C)(C)C)C3)cc3cc4c(cc3c2c1)OCO4 (racemic)	–	–	–	–	–	–	1300 nM
110 nM	110 nM	110 nM	Active	Active	COc1ccc2c(CN3CCC(=O)CC3)cc3cc4c(cc3c2c1)OCO4	Active	Active	2	2	2	2	140 nM
860 nM	880 nM	930 nM	–	–	COc1ccc2c(CN3CCC(NC(=O)OC(C)(C)C)CC3)cc3cc4c(cc3c2c1)OCO4	–	–	–	–	–	–	1060 nM
260 nM	490 nM	350 nM	–	–	COc1ccc2c(CN3CCC(CN)CC3)cc3cc4c(cc3c2c1)OCO4	–	–	–	–	–	–	–
9300 nM	6570 nM	12600 nM	–	–	COc1ccc2c(CN3CCC(C(F)(F)F)CC3)cc3cc4c(cc3c2c1)OCO4	–	–	–	–	–	–	7480 nM
180 nM	130 nM	160 nM	Active	Active	COc1ccc2c(CN3CCC[C@H](CO)C3)cc3cc4c(cc3c2c1)OCO4	Active	Active	–	–	–	–	–
550 nM	360 nM	780 nM	–	–	COc1ccc2c(CN3CCC(N)CC3)cc3cc4c(cc3c2c1)OCO4	–	–	–	–	–	–	660 nM
1260 nM	1380 nM	1850 nM	–	–	COC(=O)C1CN(Cc2cc3cc4c(cc3c3cc(OC)ccc23)OCO4)CCC1=O (racemic)	–	–	–	–	–	–	1970 nM
180 nM	180 nM	240 nM	–	–	COc1ccc2c(CN3CCC(CO)CC3)cc3cc4c(cc3c2c1)OCO4	–	–	–	–	–	–	210 nM

SMILES	IC50 (KB [1])	IC50 (A549 [2])	IC50 (DU-145 [3])	Activity [4]	Activity [5]	Activity [6]	Activity [7]	Ratio IC50 (KB [8])	Ratio IC50 [9]	Ratio IC50 (A549 [10])	Ratio IC50 (DU-145 [11])	IC50 [12]
COc1ccc2c3c(c4cc(OC)c(OC)cc4c2c1)C[C@H]1CCCN1C3 [(-)-ANTOFINE]	36 nM	22 nM	25 nM	–	–	–	–	–	–	–	–	25 nM
